{"source": "ChEMBL document CHEMBL5678798", "about": "(Clin Cancer Res, 2009)", "key": {"[1]": {"test_system": "EJM", "assay": "Antiproliferative activity against human EJM cells assessed as reduction in cell viability after 72 hrs by CellTiter-Glo assay", "assay_type": "functional, cell-based", "outline": "(§1)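 Cells seeded in 96-well plates, left overnight at 37°C, then exposed to a range of test concentrations for 72 h. Viability read by CellTiter-Glo luminescence; IC50 from four-parameter curve fit. Lines kept at 37°C, 5% CO2, in recommended growth medium.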"}, "[2]": {"assay": "Antiproliferative activity against human SR-786 cells assessed as reduction in cell viability after 72 hrs by CellTiter-Glo assay", "assay_type": "functional, cell-based", "settings": "SR-786, 72 h", "outline": "as §1"}, "[3]": {"test_system": "MCF7", "assay": "Induction of cell cycle arrest in human MCF7 cells assessed as increase in cells accumulation at G1 phase at 0.03 to 10 uM incubated for 24 to 48 hrs by propidium iodide staining based flow cytometric analysis", "assay_type": "functional", "settings": "dose 0.03-10 µM, time lower 24.0 hrs, time upper […]", "outline": "(§2)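 COLO 205, MCF-7 or NCI-H929 cells seeded in 96-well plates overnight at 37°C, then exposed to DMSO or increasing compound concentrations for 24 or 48 h. Fixed and stained with propidium iodide (Vindelov method), then analysed by flow cytometry for sub-G1, G1, S and G2-M fractions. Experiment repeated twice.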"}, "[4]": {"test_system": "NCI-H929", "assay": "Induction of cell cycle arrest in human NCI-H929 cells assessed as effect on sub-2N-DNA content at 0.03 to 10 uM incubated for 24 to 48 hrs by propidium iodide staining based flow cytometric analysis", "assay_type": "functional", "settings": "dose 0.03-10 µM, time lower 24.0 hrs, time upper […]", "outline": "as §2"}, "[5]": {"test_system": "COLO 205", "assay": "Antitumor activity against human COLO 205 cells xenografted in nu/nu CD-1 mouse assessed as reduction in tumor growth at 30 mg/kg, po for 21 days relative to control", "assay_type": "functional", "settings": "COLO 205, 504 h, time 21 day, read-out: TGI", "outline": "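Exponentially growing cells implanted s.c. in the right flank of 8–10-wk-old female athymic nu/nu CD-1 mice. At 150–200 mm3, block-randomized by tumor size into groups of eight. Oral dosing once or twice daily for 21 d; vehicle 20% sulfobutylether-β-cyclodextrin, pH 3.5. Calipers twice weekly; volume = length×width²/2. Growth inhibition = 100×[1 − treated growth/vehicle growth].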"}, "[6]": {"assay": "Toxicity in nu/nu CD-1 mouse xenografted with human COLO 205 cells assessed as reduction in body weight at 30 mg/kg, po administered twice daily for 21 days relative to control", "assay_type": "organism-based", "design": "scale not given: the % may be the effect or the level left", "settings": "in vivo, 504 h, time 21 day"}, "[7]": {"biological_target": "TGF-beta receptor type-1 (Homo sapiens, UniProt P36897)", "sequence (P36897 whole entry)": "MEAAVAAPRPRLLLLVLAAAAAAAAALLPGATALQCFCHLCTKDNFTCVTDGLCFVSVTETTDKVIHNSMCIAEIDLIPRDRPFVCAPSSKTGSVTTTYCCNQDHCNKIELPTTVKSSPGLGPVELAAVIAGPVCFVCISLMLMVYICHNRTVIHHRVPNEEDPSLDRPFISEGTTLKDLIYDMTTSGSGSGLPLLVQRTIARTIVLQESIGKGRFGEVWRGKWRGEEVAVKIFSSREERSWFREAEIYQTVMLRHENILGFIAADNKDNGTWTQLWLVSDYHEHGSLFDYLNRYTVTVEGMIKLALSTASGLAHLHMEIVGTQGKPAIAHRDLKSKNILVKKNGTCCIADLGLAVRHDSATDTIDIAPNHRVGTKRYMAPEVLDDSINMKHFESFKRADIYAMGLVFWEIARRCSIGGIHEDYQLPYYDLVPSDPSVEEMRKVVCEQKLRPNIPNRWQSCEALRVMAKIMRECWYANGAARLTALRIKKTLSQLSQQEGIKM", "assay": "Inhibition of ALK5 (unknown origin)"}, "[8]": {"biological_target": "Mitogen-activated protein kinase 9 (Homo sapiens, UniProt P45984)", "assay": "Inhibition of JNK2 (unknown origin)"}, "[9]": {"biological_target": "Mitogen-activated protein kinase 10 (Homo sapiens, UniProt P53779)", "assay": "Inhibition of JNK3 (unknown origin)"}, "[10]": {"biological_target": "Serine/threonine-protein kinase SIK2 (Homo sapiens, UniProt Q9H0K1)", "assay": "Inhibition of SIK2 (unknown origin)"}, "[11]": {"biological_target": "NUAK family SNF1-like kinase 1 (Homo sapiens) (UniProt O60285)", "assay": "Inhibition of N-terminal 6His-tagged recombinant human ARK5 (2 to end residues) expressed in baculovirus infected Sf21 cells at 0.3 uM by filter binding assay relative to control", "outline": "(§3)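 KinaseProfiler panel of 233 kinases: radiometric filter-binding activity assays with compound at 0.3 or 3 µmol/L. Read-out is percent inhibition.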"}, "[12]": {"biological_target": "Dual specificity protein kinase CLK2 (Homo sapiens) (UniProt P49760)", "assay": "Inhibition of N-terminal GST-tagged recombinant human CLK2 (138 to end residues) expressed in baculovirus infected Sf21 cells at 0.3 uM by filter binding assay relative to control", "outline": "(§4)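 Outsourced single-concentration screen in a commercial panel of 233 protein kinases, run as radiometric filter-binding activity assays. Test agent was tested at 0.3 or 3 µmol/L, as given in each line, from a 10 mmol/L DMSO stock. Activity is expressed as percent inhibition relative to control.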"}, "[13]": {"biological_target": "PI3K p110 alpha/p85 alpha (Mus musculus) (UniProt P26450+P42337)", "assay": "Inhibition of recombinant mouse N-terminal 6His-tagged full length P110alpha/full length mouse p85alpha expressed in baculovirus infected Sf21 cells at 0.3 uM by filter binding assay relative to control"}, "[14]": {"biological_target": "Rho-associated protein kinase 2 (Homo sapiens) (UniProt O75116)", "assay": "Inhibition of N-terminal His6-tagged recombinant human ROCK-II (11 to 552 residues) expressed in baculovirus infected Sf21 cells at 0.3 uM by filter binding assay relative to control"}, "[15]": {"biological_target": "Serine/threonine-protein kinase tousled-like 2 (Homo sapiens) (UniProt Q86UE8)", "assay": "Inhibition of N-terminal 6His-tagged recombinant human TLK2 (388 to end residues) expressed in baculovirus infected Sf21 cells at 0.3 uM by filter binding assay relative to control", "outline": "as §4"}, "[16]": {"biological_target": "ALK tyrosine kinase receptor (Homo sapiens) (UniProt Q9UM73)", "sequence (Q9UM73 19-1620 limits assumed)": "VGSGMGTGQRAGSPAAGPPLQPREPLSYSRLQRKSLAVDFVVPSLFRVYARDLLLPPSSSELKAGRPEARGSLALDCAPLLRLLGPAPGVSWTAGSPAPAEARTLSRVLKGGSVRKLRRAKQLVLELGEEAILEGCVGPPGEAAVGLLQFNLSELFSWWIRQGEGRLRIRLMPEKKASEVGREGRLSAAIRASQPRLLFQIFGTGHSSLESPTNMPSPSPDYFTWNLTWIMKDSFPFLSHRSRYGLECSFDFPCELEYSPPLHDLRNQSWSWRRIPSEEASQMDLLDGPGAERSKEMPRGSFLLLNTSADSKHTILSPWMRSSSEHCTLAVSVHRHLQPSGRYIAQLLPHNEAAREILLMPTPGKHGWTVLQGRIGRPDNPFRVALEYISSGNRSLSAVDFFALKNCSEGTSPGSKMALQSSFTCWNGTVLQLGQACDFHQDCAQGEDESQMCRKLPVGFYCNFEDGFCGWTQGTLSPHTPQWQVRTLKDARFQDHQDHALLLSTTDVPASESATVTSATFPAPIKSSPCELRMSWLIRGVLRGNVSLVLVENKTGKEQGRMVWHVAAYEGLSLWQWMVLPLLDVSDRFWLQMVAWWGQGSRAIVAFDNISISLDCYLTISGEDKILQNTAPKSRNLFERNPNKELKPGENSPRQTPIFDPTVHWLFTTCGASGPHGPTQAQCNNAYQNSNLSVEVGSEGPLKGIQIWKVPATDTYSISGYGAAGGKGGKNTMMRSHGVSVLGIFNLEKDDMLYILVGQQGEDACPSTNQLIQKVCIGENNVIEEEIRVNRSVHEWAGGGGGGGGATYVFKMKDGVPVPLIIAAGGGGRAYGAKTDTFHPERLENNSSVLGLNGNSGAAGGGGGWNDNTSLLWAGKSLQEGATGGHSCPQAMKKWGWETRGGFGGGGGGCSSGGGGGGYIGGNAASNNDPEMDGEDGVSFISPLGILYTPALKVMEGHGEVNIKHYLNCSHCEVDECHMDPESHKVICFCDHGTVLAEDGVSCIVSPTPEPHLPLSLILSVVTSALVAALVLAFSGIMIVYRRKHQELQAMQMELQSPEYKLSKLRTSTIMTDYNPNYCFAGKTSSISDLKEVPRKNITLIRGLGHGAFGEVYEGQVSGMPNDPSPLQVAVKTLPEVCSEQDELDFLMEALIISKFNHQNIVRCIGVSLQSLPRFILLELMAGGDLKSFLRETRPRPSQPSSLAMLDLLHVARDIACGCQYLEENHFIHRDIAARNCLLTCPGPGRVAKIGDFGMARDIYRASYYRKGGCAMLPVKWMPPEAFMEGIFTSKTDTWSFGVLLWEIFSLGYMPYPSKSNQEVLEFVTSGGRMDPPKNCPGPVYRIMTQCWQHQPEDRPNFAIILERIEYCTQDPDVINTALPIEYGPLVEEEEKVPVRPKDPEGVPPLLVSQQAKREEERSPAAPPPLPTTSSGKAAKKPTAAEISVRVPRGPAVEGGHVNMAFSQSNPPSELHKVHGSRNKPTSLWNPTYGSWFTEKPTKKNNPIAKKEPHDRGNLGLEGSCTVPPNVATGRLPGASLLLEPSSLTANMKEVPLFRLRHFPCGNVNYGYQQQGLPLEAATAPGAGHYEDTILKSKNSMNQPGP", "assay": "Inhibition of N-terminal His6-tagged recombinant human ALK (1058 to end residues) expressed in baculovirus infected Sf21 cells at 3 uM by filter binding assay relative to control", "outline": "as §4"}, "[17]": {"biological_target": "Tyrosine-protein kinase Blk (Mus musculus) (UniProt P16277)", "assay": "Inhibition of N-terminal His6-tagged recombinant full-length mouse Blk expressed in baculovirus infected Sf21 cells at 3 uM by filter binding assay relative to control", "outline": "as §4"}, "[18]": {"biological_target": "Serine/threonine-protein kinase 17A (Homo sapiens) (UniProt Q9UEE5)", "assay": "Inhibition of N-terminal 6His-tagged recombinant full-length human DRAK1 expressed in baculovirus infected Sf21 cells at 3 uM by filter binding assay relative to control", "outline": "as §3"}, "[19]": {"assay": "Inhibition of […] N-terminal 6His-tagged full length human P110delta/full length human p85beta expressed in baculovirus infected Sf21 cells at 3 uM by filter binding assay relative to control", "settings": "condition cancer"}, "[20]": {"biological_target": "Serine/threonine-protein kinase pim-1 (Homo sapiens) (UniProt P11309)", "sequence (P11309 whole entry, looked up)": "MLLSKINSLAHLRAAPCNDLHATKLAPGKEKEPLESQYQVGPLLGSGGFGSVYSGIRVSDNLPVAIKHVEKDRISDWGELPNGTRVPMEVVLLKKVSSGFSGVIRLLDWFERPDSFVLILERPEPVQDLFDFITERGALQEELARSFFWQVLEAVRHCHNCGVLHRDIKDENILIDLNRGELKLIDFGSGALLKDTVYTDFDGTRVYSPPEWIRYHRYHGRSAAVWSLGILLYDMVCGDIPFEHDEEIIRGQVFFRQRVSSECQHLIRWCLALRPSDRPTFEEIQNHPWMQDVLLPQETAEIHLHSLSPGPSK", "assay": "Inhibition of N-terminal GST-tagged recombinant human full-length Pim-1 expressed in Escherichia coli cells at 3 uM by filter binding assay relative to control", "outline": "as §4"}, "[21]": {"biological_target": "Proto-oncogene tyrosine-protein kinase receptor Ret (Homo sapiens) (UniProt P07949)", "sequence (P07949 whole entry)": "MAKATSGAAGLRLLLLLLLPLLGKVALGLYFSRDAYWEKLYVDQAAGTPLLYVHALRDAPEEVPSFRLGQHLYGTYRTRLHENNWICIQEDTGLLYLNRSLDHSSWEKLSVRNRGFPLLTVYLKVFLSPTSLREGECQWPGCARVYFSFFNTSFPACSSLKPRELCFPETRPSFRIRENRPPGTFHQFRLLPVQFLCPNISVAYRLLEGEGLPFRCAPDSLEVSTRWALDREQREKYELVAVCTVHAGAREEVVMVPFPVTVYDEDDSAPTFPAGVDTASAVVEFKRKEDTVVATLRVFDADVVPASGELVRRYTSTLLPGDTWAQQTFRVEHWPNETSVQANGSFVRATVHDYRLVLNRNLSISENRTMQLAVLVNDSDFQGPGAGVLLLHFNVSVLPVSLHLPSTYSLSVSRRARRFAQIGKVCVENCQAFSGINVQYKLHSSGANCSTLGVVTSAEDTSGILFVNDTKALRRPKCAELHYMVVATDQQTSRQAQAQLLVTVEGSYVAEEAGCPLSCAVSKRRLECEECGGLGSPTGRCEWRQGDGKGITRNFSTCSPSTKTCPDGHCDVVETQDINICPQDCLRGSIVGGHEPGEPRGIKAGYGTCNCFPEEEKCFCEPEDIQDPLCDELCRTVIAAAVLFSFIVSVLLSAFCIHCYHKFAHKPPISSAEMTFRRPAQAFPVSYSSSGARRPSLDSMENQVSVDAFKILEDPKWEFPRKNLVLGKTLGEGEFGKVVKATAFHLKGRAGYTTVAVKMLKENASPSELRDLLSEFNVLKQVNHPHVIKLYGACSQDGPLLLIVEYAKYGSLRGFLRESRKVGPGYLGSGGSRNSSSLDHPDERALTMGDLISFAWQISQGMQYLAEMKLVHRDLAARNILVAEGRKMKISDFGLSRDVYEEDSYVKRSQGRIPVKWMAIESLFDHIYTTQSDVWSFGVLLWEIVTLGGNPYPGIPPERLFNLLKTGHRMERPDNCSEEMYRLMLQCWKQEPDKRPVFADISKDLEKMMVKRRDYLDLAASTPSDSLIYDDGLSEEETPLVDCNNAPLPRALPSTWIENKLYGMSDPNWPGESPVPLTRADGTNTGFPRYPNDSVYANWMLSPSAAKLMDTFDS", "assay": "Inhibition of N-Terminal GST-tagged recombinant human Ret (658 to end residues) expressed in baculovirus infected Sf21 cells at 3 uM by filter binding assay relative to control", "outline": "as §3"}, "[22]": {"biological_target": "Tyrosine-protein kinase ABL1 (Homo sapiens, UniProt P00519)", "assay": "Inhibition of N-terminal His6-tagged recombinant human Abl (27 to end residues) expressed in baculovirus infected Sf21 cells by filter binding assay"}, "[23]": {"biological_target": "Cytoplasmic tyrosine-protein kinase BMX (Homo sapiens, UniProt P51813)", "assay": "Inhibition of N-terminal His6-tagged recombinant full-length human BMX expressed in baculovirus infected Sf21 cells by filter binding assay"}, "[24]": {"biological_target": "Insulin receptor (Homo sapiens, UniProt P06213)", "sequence (P06213 28-758 limits assumed)": "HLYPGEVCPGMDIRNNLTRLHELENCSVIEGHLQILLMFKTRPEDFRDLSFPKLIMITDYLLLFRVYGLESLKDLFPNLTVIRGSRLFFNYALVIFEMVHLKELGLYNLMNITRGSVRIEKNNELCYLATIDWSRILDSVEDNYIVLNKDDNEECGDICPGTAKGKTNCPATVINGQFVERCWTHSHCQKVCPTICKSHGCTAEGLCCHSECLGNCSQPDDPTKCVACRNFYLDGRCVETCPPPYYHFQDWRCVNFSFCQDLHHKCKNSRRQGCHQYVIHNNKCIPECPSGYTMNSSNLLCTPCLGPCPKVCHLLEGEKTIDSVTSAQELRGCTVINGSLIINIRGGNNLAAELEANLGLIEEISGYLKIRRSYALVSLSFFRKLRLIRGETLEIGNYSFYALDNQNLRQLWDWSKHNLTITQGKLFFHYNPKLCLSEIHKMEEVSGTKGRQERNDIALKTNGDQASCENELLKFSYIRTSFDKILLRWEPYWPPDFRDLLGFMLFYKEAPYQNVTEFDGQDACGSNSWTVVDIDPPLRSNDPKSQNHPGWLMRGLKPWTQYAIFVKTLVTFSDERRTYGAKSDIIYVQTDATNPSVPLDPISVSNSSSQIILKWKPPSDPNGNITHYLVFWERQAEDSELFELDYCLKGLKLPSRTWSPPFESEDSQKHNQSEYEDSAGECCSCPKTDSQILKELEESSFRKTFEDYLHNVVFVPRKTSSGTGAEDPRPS", "sequence (P06213 763-1382 limits assumed)": "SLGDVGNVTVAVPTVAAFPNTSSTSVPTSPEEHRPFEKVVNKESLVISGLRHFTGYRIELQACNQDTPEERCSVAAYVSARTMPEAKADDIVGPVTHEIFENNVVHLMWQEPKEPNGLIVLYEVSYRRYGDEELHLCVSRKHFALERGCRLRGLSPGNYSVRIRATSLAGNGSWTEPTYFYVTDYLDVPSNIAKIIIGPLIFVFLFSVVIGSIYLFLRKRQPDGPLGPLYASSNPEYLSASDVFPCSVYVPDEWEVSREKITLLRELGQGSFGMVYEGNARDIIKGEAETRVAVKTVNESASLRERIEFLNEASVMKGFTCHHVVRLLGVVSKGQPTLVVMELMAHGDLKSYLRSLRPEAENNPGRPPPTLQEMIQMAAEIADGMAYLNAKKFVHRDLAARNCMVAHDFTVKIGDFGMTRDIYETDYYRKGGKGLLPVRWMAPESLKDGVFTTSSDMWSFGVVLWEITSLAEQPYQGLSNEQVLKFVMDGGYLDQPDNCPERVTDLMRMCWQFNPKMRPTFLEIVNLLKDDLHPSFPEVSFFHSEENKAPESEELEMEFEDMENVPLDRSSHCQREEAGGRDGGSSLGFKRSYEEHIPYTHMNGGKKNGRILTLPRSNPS", "assay": "Inhibition of N-terminal His6-tagged recombinant human IR (1005 to 1310 residues) expressed in baculovirus infected Sf21 cells by filter binding assay"}}, "note": "pIC50: −log10 of the molar value. The source made the active and inactive calls. The calls are words filed in the database; no cut-off is given here."}
{"molecule": "CCc1cc(Nc2nccc(-c3c(-c4ccc(OC)c(C(=O)Nc5c(F)cccc5F)c4)nc4ccccn34)n2)c(OC)cc1N1CCC(N2CCN(S(C)(=O)=O)CC2)CC1", "values": [{"measurement": "pIC50", "setting": "[1]", "result": "< 4.52"}, {"measurement": "pIC50", "setting": "[2]", "result": "< 4.52"}, {"measurement": "Activity", "setting": "[3]", "result": "Active"}, {"measurement": "Activity", "setting": "[4]", "result": "inactive"}, {"measurement": "inhibition in vivo at 30 mg/kg", "setting": "[5]", "result": 75, "unit": "%"}, {"measurement": "Activity", "setting": "[6]", "result": "> 20", "unit": "%"}, {"measurement": "pIC50", "setting": "[7]", "result": "< 5.00"}, {"measurement": "pIC50", "setting": "[8]", "result": "< 5.00"}, {"measurement": "pIC50", "setting": "[9]", "result": "< 5.00"}, {"measurement": "pIC50", "setting": "[10]", "result": "< 5.00"}, {"measurement": "inhibition", "setting": "[11]", "result": 4, "unit": "%"}, {"measurement": "inhibition", "setting": "[12]", "result": 0, "unit": "%"}, {"measurement": "inhibition", "setting": "[13]", "result": -10, "unit": "%"}, {"measurement": "inhibition", "setting": "[14]", "result": -8, "unit": "%"}, {"measurement": "inhibition", "setting": "[15]", "result": 0, "unit": "%"}, {"measurement": "inhibition", "setting": "[16]", "result": 39, "unit": "%"}, {"measurement": "inhibition", "setting": "[17]", "result": 22, "unit": "%"}, {"measurement": "inhibition", "setting": "[18]", "result": 10, "unit": "%"}, {"measurement": "inhibition at 3 µM", "setting": "[19]", "result": 2, "unit": "%"}, {"measurement": "inhibition", "setting": "[20]", "result": 25, "unit": "%"}, {"measurement": "inhibition", "setting": "[21]", "result": 52, "unit": "%"}, {"measurement": "pIC50", "setting": "[22]", "result": 5.32}, {"measurement": "pIC50", "setting": "[23]", "result": 5.92}, {"measurement": "pIC50", "setting": "[24]", "result": 7.13}]}
